# Experimental data gathered from unrelated publications.
# Each line is one published result; the experiments were not run side by side.
# Target: Serine/threonine-protein kinase OSR1 (OXSR1, Homo sapiens, UniProt O95747)
SMILES,observed,method,tested at,remaining binding [%]
C=CC(=O)N1CCC(C(=O)NCC(=O)N2CCN(c3nc(-c4cnc(N)nc4C(F)F)nc(N4CCOCC4)n3)CC2)CC1,binding,competition with immobilised ligand,1 µM,100
CC1CCCN1c1nccc(-c2cnn3ncccc23)n1 (stereo not shown),binding,,1 µM,100
COc1cnc(Nc2cccc(S(N)(=O)=O)c2)nc1N1CCN(c2ccccc2)CC1,binding,competition with immobilised ligand,1 µM,90
C[C@@H]1CCN(c2nccc(-c3cnn4ncccc34)n2)C1,binding,,1 µM,75
O=C(Nc1cccnn1)N1CCC(=Cc2cccc(Oc3ccc(C(F)(F)F)cn3)c2)CC1,cell-free assay,competition with immobilised ligand,1 µM,100
c1cnn2ncc(-c3ccnc(N4CCC45COC5)n3)c2c1,binding,,1 µM,62
O=C(NCCCN1CCOCC1)c1ccc(Nc2ncc(Cl)c(-c3ccc(Cl)s3)n2)cc1,binding,competition with immobilised ligand,1 µM,79
CS(=O)(=O)N1CCCC(NC(=O)[C@H](CCC2CCCCC2)NC(=O)c2ccc(CNc3ncnc4c3nnn4-c3ccccc3)cc2)C1 (stereo partly shown),cell-free assay,competition with immobilised ligand,0.1 µM,100
CN(CCCC(F)(F)F)c1nccc(-c2cnn3ncccc23)n1,binding,,1 µM,100
Cc1cnc(Nc2ccc(C(=O)N3CCC(N4CCCC4)CC3)cc2)nc1-c1cc2ccccc2s1,binding,competition with immobilised ligand,1 µM,81
F[C@@H]1CCN(c2nccc(-c3cnn4ncccc34)n2)C1,binding,,1 µM,100
O=C(Nc1c[nH]nc1C(=O)NC1CCNCC1)c1cc(F)cc(F)c1,binding,competition with immobilised ligand,1 µM,100
C[C@@H]1CN(c2cc(-c3nn(C)c4ccc(OC5(C)CC5)cc34)ncn2)C[C@H](C)O1,cell-free assay,competition with immobilised ligand,1 µM,93
N[C@@H]1CCN(c2nccc(-c3cnn4ncccc34)n2)C1,binding,,1 µM,100
CO[C@H]1CC[C@H](CNc2ccc(S(=O)(=O)NC(=O)c3ccc(N4CCN(CC5=C(c6ccc(Cl)cc6)CC(C)(C)CC5)CC4)cc3Oc3cnc4[nH]ccc4c3)cc2[N+](=O)[O-])CC1,cell-free assay,competition with immobilised ligand,1 µM,76
COc1ncc2cc3ccccc3nc2c1C#N,cell-free assay,competition with immobilised ligand,5 µM,100
O=S(=O)(NC1CCC(c2cc(F)ccc2F)(S(=O)(=O)c2ccc(Cl)cc2)CC1)C(F)(F)F (stereo not shown),cell-free assay,competition with immobilised ligand,1 µM,91
COc1cnc(Nc2cccc(S(N)(=O)=O)c2)nc1N1CCN(c2ccccc2)C(=O)C1,binding,competition with immobilised ligand,1 µM,100
C[C@H](c1ccc(F)cc1)N(Cc1cccc(C(=O)O)c1)C(=O)c1cnc2ccccc2c1,cell-free assay,competition with immobilised ligand,1 µM,100
FC(F)(F)Oc1cccc(-c2cnc3ccc(-c4ccncc4)nn23)c1,cell-free assay,competition with immobilised ligand,5 µM,82
O=C(c1ccc(Nc2ncc(Cl)c(-c3cc4ccccc4s3)n2)cc1)N1CCC(N2CCCC2)CC1,binding,competition with immobilised ligand,1 µM,74
CS(=O)(=O)c1cc(C2(NC(=O)c3cncc4c3cnn4-c3ccc(F)cc3)CC2)ccn1,cell-free assay,competition with immobilised ligand,1 µM,85
